Screening results deposited in PubChem BioAssay by several laboratories.
Fibroblast inh: blocks proliferation of human lung fibroblasts; LL 47 human lung fibroblast viability, ATP luminescence; hits give low values; viability, % at 10 µM; 85,000 tested, 1.1% active;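 active = viability at or below 50% in the single dose screen; inactive = viability above 50%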;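 also: compound exposure lasted 72 h before the ATP readout; 100% = median luminescence of untreated cell-only wells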
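Test system: LL 47 human lung fibroblasts; Quantity: 1,150 cells/well; Buffer or medium: IMEM plus 15% FBS; Dosing: tenfold compound dosing solution, DMSO at 0.1%; Timing: overnight cell rest, 72 h compound treatment at 37 °C; Detection: ATP-based CellTiter-Glo luminescent readout; Read-out basis: viability percentage against median untreated-cell control; Controls: cell-only wells, no compound.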
H69AR inhibit: growth inhibitors of human H69AR lung tumor cells; H69AR lung tumor viability, ATP luminescence, 72 h; hits give low values; viability, % at 10 µM; 85,000 tested, 6% active; AID 598;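 active = viability at or below 40%; inactive = viability above 40%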;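 also: multidrug resistant small cell line overexpressing MRP-1 efflux transporter; 100% = mean luminescence of untreated control wells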
E coli WT exp: blocks growth of wild type E. coli BW25113 | OD600 absorbance | growth inhibition, % at 100 µM | 98,000 tested, 0.15% active | AID 710;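 active = growth inhibition above about 50% at one test dose, limit read from the data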;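 also: growth measured after 20 h incubation at 37 °C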
tolC growth inh: E. coli tolC mutant growth inhibition; 65,000 tested, 2.2% active; E. coli BW25113 tolC mutant growth, OD615; growth inhibition, % at 10 µM (by protocol); AID 573;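 active = growth inhibition at or above a cutoff equal to the mean over every tested compound plus 3 SD, cut at about 60% in these data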;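 also: growth measured after 20 h incubation at 37 °C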
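signal = optical density read at 615 nm | test system = E. coli ΔtolC::kan strain BW25113 | timing = 20 h compound exposure of bacteria at 37 °C | buffer or medium = LB medium plus 50 µg/mL kanamycin | compound dosing = 10 µM final, single dose | evaluation = % inhibition of E. coli growth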
Jurkat tox 60K: reduces viability or proliferation of Jurkat cells; Jurkat E6.1 viability, ATP luminescence, 48 h; inhibition, % at 4 µM; 56,000 tested, 1.2% active; AID 463;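 active = inhibition above the mean inhibition of all tested compounds plus 3 SD, cut at about 28% in these data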
HUVEC prolif 384: blocks proliferation of human endothelial cells | 86,000 tested, 1.1% active | viability, % at 10 µM (by protocol) | HUVEC proliferation, CellTiter-Glo luminescence, 72 h; hits give low values;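 active = viability at or below 30%; inactive = viability above 30%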;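 also: 100% = median luminescence of DMSO-only cell control wells on each plate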
Active calls of the source: *; · = no result given. An excerpt weighted towards active compounds, which were near 6.4% of everything screened.

SMILES	Fibroblast inh	H69AR inhibit	E coli WT exp	tolC growth inh	Jurkat tox 60K	HUVEC prolif 384
O=C(Nc1nnc(-c2ccccc2)o1)c1ccc(Cl)cc1	82.9	47.0	49.0	98.5*	-0.4	31.6
COCc1cc(CN2CCCC2)c(O)c2ncccc12	3.3*	23.1*	34.0	10.1	43.1*	72.7
CCC(C)NC(=O)c1c(N)n(/N=C/c2cccnc2)c2nc3ccccc3nc12 (centres undefined)	88.8	89.6	-19.0	-0.3	1.4	3.4*
Cc1ccc(-c2nn(CC(=O)Nc3ccc4c(c3)nc3n4CCOC3)c(=O)c3ccccc23)cc1	95.7	88.7	-1.0	-10.4	2.0	49.8
CCOC(=O)C1=C(O)/C(=C/c2ccc(CNC(=O)C(=O)Nc3ccc(C)cc3)o2)N=C1C	7.4*	36.2*	-1.0	·	·	2.3*
COc1ccc2[nH]c(=O)c(CN(Cc3ccco3)C(=O)c3ccccc3)cc2c1	99.9	58.6	-4.0	-4.5	-6.0	109.2
CC(=O)Nc1nc2cc3c(cc2s1)OCO3	95.3	93.1	-3.0	-10.6	2.1	97.9
CCN(Cc1ccccc1)Cc1cc(OC)cc(OC)c1	·	48.9	11.0	-4.6	-1.1	102.1
O=c1cc(C(F)(F)F)c2sc(N3CCCCC3)nc2[nH]1	98.5	83.3	-5.0	2.1	-5.7	103.7
Cc1csc(SCC(=O)Nc2cc(C(C)(C)C)nn2-c2ccccc2)n1	87.7	92.7	-1.0	7.8	-2.8	80.1
CC1=CC(C)(C)N(S(=O)(=O)c2ccc(C)cc2)c2ccccc21	51.5	28.2*	-10.0	·	·	63.4
CN(C)S(=O)(=O)c1ccc2nc(NC(=O)c3cccs3)sc2c1	110.3	29.4*	-6.0	·	·	78.8
CCn1ncc(C2=NOC(C(=O)Nc3ccc(C)cc3)C2)c1C (centres undefined)	98.6	108.5	7.0	·	·	108.9
N#CC1=C(N)SC(N)=C(C#N)C1CCc1ccccc1	92.8	85.7	5.0	16.5	3.9	80.7
Cc1sc2ncn(-n3c(C)ccc3C)c(=O)c2c1C	92.5	104.2	1.0	11.2	·	98.2
c1ccc(-c2nc3nonc3nc2-c2ccccc2)cc1	16.8*	1.9*	-13.0	48.1	10.8	52.4
CC(C)CC(C(=O)NCC1CCCO1)N(C(=O)Cn1nnc(-c2ccc(F)cc2)n1)c1cccc(C(F)(F)F)c1 (centres undefined)	·	·	3.0	·	·	·
COc1ccc(Cc2nc(-c3ccc(Br)o3)no2)cc1OC	101.3	91.9	9.0	6.2	-1.5	105.2
Cc1ccc(N2CC(C(=O)Nc3nccs3)CC2=O)cc1Cl (centres undefined)	28.6*	86.8	3.0	·	·	17.2*
O=C(Nc1ccc(Nc2ccccc2)cc1)c1ccco1	98.7	50.7	3.0	15.6	5.2	77.4
Cc1nn(-c2ccccc2)c2sc(C(=O)n3cccn3)cc12	92.5	38.2*	·	-3.8	-5.4	48.3
O=C(NCc1ccccn1)C(C(=O)c1ccc(F)cc1)n1ccccc1=O (centres undefined)	90.5	107.2	-10.0	-8.1	2.7	93.4
Cc1ccc(NC(=O)CN(C)S(=O)(=O)c2cccc3nsnc23)cc1Cl	96.7	75.2	-9.0	74.0*	-0.6	92.4
CCOC(=O)C1=C(O)/C(=C/c2cn(CC(=O)N3CCCC3)c3ccccc23)SC1=Nc1ccccc1	56.0	11.5*	·	·	·	61.0
CCOC(=O)C1CCN(Cc2coc3c(Cl)cc(Cl)cc3c2=O)CC1	95.2	87.9	2.0	·	·	93.7
SMILES	Fibroblast inh	H69AR inhibit	E coli WT exp	tolC growth inh	Jurkat tox 60K	HUVEC prolif 384
O=C(Nc1sc2c(c1C(=O)c1ccc(Cl)cc1)CCCC2)c1cccnc1	·	·	-10.0	·	·	·
COc1ccccc1N1CCN(Cc2cc(Br)c(O)c3ncccc23)CC1	3.2*	19.7*	23.0	42.8	60.8*	31.6
CCOC(=O)c1c(COc2ccccc2)oc2ccc(O)cc12	95.6	95.3	-9.0	2.6	45.3*	82.0
CCOC(=O)c1c(C(C)(C)C)oc2ccc(OCC#N)cc12	88.9	60.5	11.0	53.9	-3.2	80.5
COc1ccc(OC)c(NC(=O)C2CCCN(S(=O)(=O)c3cccc4nsnc34)C2)c1 (centres undefined)	93.2	39.8*	1.0	-10.8	1.6	85.9
CCOc1cc(N2CCOCC2)c(OCC)cc1NS(=O)(=O)c1ccc(Cl)s1	·	20.1*	10.0	31.1	69.2*	58.3
C/C=C(/C(=C/C)c1ccc(O)cc1)c1ccc(O)cc1	90.0	20.6*	·	31.9	·	60.9
COc1ccccc1-n1c(=O)oc2ccc(Cl)cc2c1=O	50.4	1.5*	46.0	100.0*	18.6	20.1*
CCc1c(O)nc(SCC(=O)Nc2ccc(C)cc2)n(C2CCCCC2)c1=O	102.2	89.7	1.0	77.8*	3.5	80.1
CCNC(=O)COc1ccc2ccccc2c1	106.5	93.4	9.0	-10.8	-0.7	118.0
CCOC(=O)c1ccc(NC(=O)CCc2nc(-c3ccc(Cl)cc3)no2)cc1	91.6	24.2*	-16.0	23.9	6.2	57.1
CCc1[nH]nc2c1C(c1ccc(Br)s1)C(C#N)=C(N)O2 (centres undefined)	24.4*	1.7*	3.0	9.0	·	69.4
Cc1ccc(OCC(=O)Nc2ccccc2N2CCOCC2)c(C)c1	101.7	85.7	6.0	·	·	113.8
COc1ccc2c(c1)C1(Nc3ccccc3-c3nc4ccccc4n31)C(=O)N2 (centres undefined)	90.8	85.1	2.0	31.9	3.0	81.0
Cc1cccc(C)c1OCC(=O)Nc1cccc(-c2nnc(-c3ccccc3)o2)c1	·	·	-17.0	-4.5	·	·
CCOC(=O)c1ccc(N2C(=O)c3n[nH]c(C)c3C2c2ccc(OC)cc2)cc1 (centres undefined)	98.2	92.8	3.0	13.0	4.0	98.7
O=C(c1cccc(C(=O)N2CCN(c3ncccn3)CC2)c1)N1CCN(c2ncccn2)CC1	103.9	88.3	-5.0	-20.6	-9.7	99.0
O=C(NC1CC2CCCC(C1)N2C(=O)NC1CCCCC1)c1ccc(F)cc1 (centres undefined)	93.0	·	5.0	-10.6	-1.2	90.6
COc1cccc(C(c2nnnn2Cc2ccccc2)N2CCN(C3CCCC3)CC2)c1OC (centres undefined)	102.2	19.6*	-1.0	-11.8	-1.2	87.5
CCn1cc(C(=O)NCC(=O)OC)c2cc(OC)c(OC)cc2c1=O	93.3	84.9	8.0	-0.3	·	102.5
O=C(Cn1nc(Cc2cccnc2)c2ccccc2c1=O)NCCCN1CCCC1=O	91.2	103.5	3.0	-6.1	-2.7	103.4
Cc1ccccc1Nc1nnc(SCC(=O)NC(=O)NCc2ccco2)s1	93.2	31.7*	-9.0	12.2	·	84.9
Cn1c(=O)c(C(=O)Nc2ncccc2O)c(O)c2ccccc21	98.5	85.8	-14.0	7.4	·	98.0
Cc1nnc(NC(=O)Cn2cnc3c2c(=O)n(C)c(=O)n3C)s1	97.8	94.0	·	·	·	100.1
CN(C)c1ccc(-c2nn3c(-c4ccncc4)nnc3s2)cc1	91.2	32.2*	·	84.2*	5.0	65.3
Cc1ccc(Oc2ccc3c(c2)C(=O)N(c2ccc(S(=O)(=O)Nc4nccs4)cc2)C3=O)cc1	·	·	-4.0	·	·	·
